ChEMBL document CHEMBL4371075, “α-Amino Diphenyl Phosphonates as Novel Inhibitors of Escherichia coli ClpP Protease” (J Med Chem, 2019)
Activity calls are given as the source filed them. No cut-off for these calls is given here.

Key:
[1] = system: HepG2; assay: Cytotoxicity against human HepG2 cells after 48 hrs by CellTiter-Glo assay; format: cell-based; settings: HepG2, 48 h
Summary of the method: (§1)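 Human cells seeded (2000 cells/well; A549 500 cells/well), 24 h at 37 °C, 5% CO2, then compounds added (final DMSO 1%), 1:3 dilution series from 100 µM, 48 h exposure. ATP read by CellTiter-Glo luminescence relative to DMSO-treated cells; DMSO (1%) negative and valinomycin (10 µM) positive controls; plates accepted at Z' > 0.5.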

[2] = system: A549; assay: Cytotoxicity against human A549 cells after 48 hrs by CellTiter-Glo assay; format: cell-based; settings: A549, 48 h; summary of the method: as §1
[3] = system: HeLa; assay: Cytotoxicity against human HeLa cells after 48 hrs by CellTiter-Glo assay; format: cell-based; summary of the method: as §1
[4] = target: ATP-dependent Clp protease proteolytic subunit (Escherichia coli (strain K12)) (UniProt P0A6G7); assay: Inhibition of Escherichia coli C-terminal His6-tagged ClpP expressed Escherichia coli SG1146a at 200 uM using Suc-LY-AMC as substrate preincubated for 10 mins followed by substrate addition and measured over 1 hr by fluorescence assay relative to control
Sequence of ATP-dependent Clp protease proteolytic subunit (Escherichia coli (strain K12)) (P0A6G7 whole entry): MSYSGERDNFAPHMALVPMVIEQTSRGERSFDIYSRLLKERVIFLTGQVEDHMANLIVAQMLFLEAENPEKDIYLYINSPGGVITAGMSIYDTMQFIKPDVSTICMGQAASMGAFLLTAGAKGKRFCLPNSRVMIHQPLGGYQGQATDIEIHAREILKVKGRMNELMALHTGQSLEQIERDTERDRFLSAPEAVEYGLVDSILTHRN
Summary of the method: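 E. coli ClpP (625 nM) in 100 mM NaCl, 100 mM Hepes pH 7.5, 0.05% Brij 35, preincubated with compound (200 µM final, triplicates) 10 min at 30 °C. Suc-LY-AMC added (75 µM), fluorescence (ex 350/em 435 nm) followed over 1 h at 30 °C. Inhibition relative to 2% DMSO vehicle; Z-LY-CMK (200 µM) positive control; plates valid at Z' > 0.6.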

[5] = target: alpha-chymotrypsin (Bos taurus, UniProt P00766); assay: Inhibition of bovine alpha-chymotrypsin assessed as residual activity at 200 uM relative to control; settings: cattle, read-out: Activity
Summary of the method: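 Bovine α-chymotrypsin (40 nM) with compound at 200 µM and Suc-LY-AMC (100 µM) in 150 mM NaCl, 10 mM CaCl2, 50 mM Tris-HCl, 0.05% Brij 35. AMC fluorescence read-out; residual activity relative to control without compound.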

[6] = target: ATP-dependent Clp protease proteolytic subunit (Escherichia coli (strain K12)) (UniProt P0A6G7); assay: Reversible binding affinity to Escherichia coli C-terminal His6-tagged ClpP expressed Escherichia coli SG1146a up to 320 uM measured after cessation of compound treatment by SPR analysis
Summary of the method: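 His-tagged E. coli ClpP amine-coupled to chip (80 µg/mL in 10 mM sodium acetate pH 4). Running buffer 150 mM NaCl, 10 mM Hepes, 3 mM EDTA, 0.05% Tween-20, 3.2% DMSO; 20 µL/min, 6 min injection, up to 300 s dissociation; 2.5–320 µM range. Reference-channel subtracted, DMSO/bulk-shift corrected; return to baseline after injection end judged.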

[7] = target: ATP-dependent Clp protease proteolytic subunit (Escherichia coli (strain K12), UniProt P0A6G7); assay: Inhibition of Escherichia coli C-terminal His6-tagged ClpP expressed Escherichia coli SG1146a using Suc-LY-AMC as substrate preincubated for 10 mins followed by substrate addition and measured over 1 hr by fluorescence assay
Sequence of ATP-dependent Clp protease proteolytic subunit (P0A6G7 whole entry): as above
Summary of the method: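 ClpP at 625 nM with compound serial dilutions (1:3 or 1:2) in 100 mM NaCl, 100 mM Hepes pH 7.5, 0.05% Brij 35, preincubated 10 min at 30 °C. Suc-LY-AMC added (75 µM), fluorescence (ex 350/em 435 nm) tracked 1 h at 30 °C against DMSO vehicle (2% v/v).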

[8] = system: Escherichia coli ClpP (C-terminal His6-tagged); assay: Selectivity index, ratio of EC50 for human A549 cells to IC50 for Escherichia coli C-terminal His6-tagged ClpP expressed Escherichia coli SG1146a; format: toxicity; settings: read-out: Selectivity Index
[9] = system: Escherichia coli; assay: Growth inhibition of wild-type Escherichia coli BW25113 at 100 uM measured at 1 hr time interval for 15 to 24 hrs; format: functional, organism-based
Summary of the method: (§2)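 E. coli BW25-113 and isogenic ΔclpP JW0427-1, grown overnight in MHB, diluted 1:100 in M9 + 10 mM glucose to OD600 ~0.3; assayed at OD600 0.1 with compound 100 µM, with or without DPTA NONOate (2 mM) for NO stress. 37 °C, 500 rpm; OD600 hourly for 15 or 24 h; mean of three independent experiments ± standard deviation.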

[10] = system: Escherichia coli; assay: Growth inhibition of ClpP-deficient Escherichia coli JW0427-1 at 100 uM under nitric oxide stress condition measured at 1 hr time interval for 15 to 24 hrs in presence of DPTA NONOate; format: functional, organism-based; summary of the method: as §2
[11] = system: Escherichia coli; assay: Growth inhibition of wild-type Escherichia coli BW25113 at 100 uM under nitric oxide stress condition measured at 1 hr time interval for 15 to 24 hrs in presence of DPTA NONOate; format: functional, organism-based; summary of the method: as §2
[12] = system: Escherichia coli; assay: Growth inhibition of ClpP-deficient Escherichia coli JW0427-1 at 100 uM measured at 1 hr time interval for 15 to 24 hrs; format: functional, organism-based; summary of the method: as §2

CN(C)c1ccc(C(NC(=O)OCc2ccccc2)P(=O)(Oc2ccccc2)Oc2ccccc2)cc1 (centres undefined)
EC50 [1]: 28.4 µM
EC50 [2]: 65.6 µM
EC50 [3]: ≥ 100 µM
inhibition [4]: 100%
activity at 200 µM [5]: ≥ 100%
Activity [6]: Active
IC50 [7]: 0.6 µM

O=C(NC(c1ccc(NC(=O)C(F)(F)F)cc1)P(=O)(Oc1ccccc1)Oc1ccccc1)OCc1ccc2c(c1)OCO2 (centres undefined)
EC50 [1]: ≥ 100 µM
EC50 [2]: 41.5 µM
selectivity ratio [8]: < 10
EC50 [3]: ≥ 100 µM
inhibition [4]: 93%
activity at 200 µM [5]: 46%
Activity [6]: Active
IC50 [7]: 8.2 µM

C[C@H](NC(=O)[C@H](CO)NC(=O)c1cccs1)C(=O)NC(Cc1ccc(NC(=N)N)cc1)P(=O)(Oc1ccccc1)Oc1ccccc1 (some centres undefined)
EC50 [1]: ≥ 100 µM
EC50 [2]: ≥ 100 µM
EC50 [3]: ≥ 100 µM
inhibition [4]: 90%
activity at 200 µM [5]: ≥ 100%
IC50 [7]: 49.5 µM

O=C(NC(c1c[nH]c2ccc(Cl)cc12)P(=O)(Oc1ccccc1)Oc1ccccc1)OCc1ccccc1 (centres undefined)
EC50 [1]: 10.5 µM
EC50 [2]: 5.9 µM
EC50 [3]: 19.9 µM
inhibition [4]: 88%
activity at 200 µM [5]: ≥ 100%
IC50 [7]: 100 µM

Nc1cccc(C(NC(=O)OCc2ccccc2)P(=O)(Oc2ccccc2)Oc2ccccc2)c1 (centres undefined)
EC50 [1]: 23.8 µM
growth inhibition (GI) [9]: inactive
EC50 [2]: 27.5 µM
EC50 [3]: ≥ 100 µM
inhibition [4]: 100%
growth inhibition (GI) [10]: inactive
growth inhibition (GI) [11]: Active
growth inhibition (GI) [12]: inactive
activity at 200 µM [5]: 17.9%
Activity [6]: Active
IC50 [7]: 0.5 µM

Nc1ccc(C(NC(=O)OCc2ccccc2)P(=O)(Oc2ccccc2)Oc2ccccc2)cc1 (centres undefined)
EC50 [1]: ≥ 100 µM
EC50 [2]: 57.8 µM
selectivity ratio [8]: < 10
EC50 [3]: ≥ 100 µM
inhibition [4]: 96%
activity at 200 µM [5]: ≥ 100%
IC50 [7]: 39.8 µM

COC(=O)NC(c1ccc(C(=N)N)cc1)P(=O)(Oc1ccccc1)Oc1ccccc1 (centres undefined)
EC50 [1]: ≥ 100 µM
EC50 [2]: ≥ 100 µM
EC50 [3]: ≥ 100 µM
inhibition [4]: 93%
activity at 200 µM [5]: ≥ 100%
IC50 [7]: 48.1 µM

O=C(NC(CCc1ccc([N+](=O)[O-])cc1)P(=O)(Oc1ccccc1)Oc1ccccc1)OCc1ccccc1 (centres undefined)
EC50 [1]: ≥ 100 µM
EC50 [2]: ≥ 100 µM
EC50 [3]: ≥ 100 µM
inhibition [4]: 100%
activity at 200 µM [5]: ≥ 100%
IC50 [7]: 13.1 µM

O=C(NC(c1cccc2ccccc12)P(=O)(Oc1ccccc1)Oc1ccccc1)OCc1ccccc1 (centres undefined)
inhibition [4]: 6%

N=C(N)N1CCC(C(NC(=O)/C=C\c2ccccc2)P(=O)(Oc2ccccc2)Oc2ccccc2)CC1 (centres undefined)
inhibition [4]: 11%

O=C(NC(c1cc([N+](=O)[O-])ccc1Cl)P(=O)(Oc1ccccc1)Oc1ccccc1)OCc1ccccc1 (centres undefined)
inhibition [4]: 6%

N=C(N)Nc1ccc(C(NC(=O)OCc2c(F)c(F)c(F)c(F)c2F)P(=O)(Oc2ccccc2)Oc2ccccc2)cc1 (centres undefined)
inhibition [4]: 48%

O=C(NC(c1ccc2ccccc2c1)P(=O)(Oc1ccccc1)Oc1ccccc1)OCc1ccccc1 (centres undefined)
inhibition [4]: 51%

CC(C)C[C@H](NC(=O)OCc1ccccc1)C(=O)NC(Cc1ccc(O)cc1)P(=O)(Oc1ccccc1)Oc1ccccc1 (some centres undefined)
inhibition [4]: < 1%

COc1cccc(C(NC(=O)OCc2ccccc2)P(=O)(Oc2ccccc2)Oc2ccccc2)n1 (centres undefined)
EC50 [1]: ≥ 100 µM
EC50 [2]: ≥ 100 µM
EC50 [3]: ≥ 100 µM
inhibition [4]: 100%
activity at 200 µM [5]: ≥ 100%
IC50 [7]: 38 µM

CC(=O)Nc1ccc(OP(=O)(Oc2ccc(NC(C)=O)cc2)C(NC(=O)OCc2ccccc2)c2cccc(N)c2)cc1 (centres undefined)
inhibition [4]: 21%

N#C[C@H](Cc1ccccc1)NC(=O)OCc1ccccc1
inhibition [4]: < 1%

O=C(NC(Cc1ccc(F)cc1)P(=O)(Oc1ccccc1)Oc1ccccc1)OCc1ccccc1 (centres undefined)
inhibition [4]: 13%

N=C(N)N1CCC(C(NC(=O)c2ccco2)P(=O)(Oc2ccccc2)Oc2ccccc2)CC1 (centres undefined)
inhibition [4]: 24%

Cc1ccc(CC(NC(=O)OCc2ccccc2)P(=O)(Oc2ccccc2)Oc2ccccc2)cc1 (centres undefined)
inhibition [4]: 7%

N=C(N)Nc1cccc2c(C(NC(=O)OCc3ccccc3)P(=O)(Oc3ccccc3)Oc3ccccc3)cccc12 (centres undefined)
inhibition [4]: 38%

CC(C)CC(NC(=O)OCc1ccccc1)P(=O)(Oc1ccccc1)Oc1ccccc1 (centres undefined)
inhibition [4]: 4%

N=C(N)N1CCC(C(Nc2ncc(-c3ccccc3)cn2)P(=O)(Oc2ccccc2)Oc2ccccc2)CC1 (centres undefined)
inhibition [4]: 12%

C#CCCCOC(=O)NC(Cc1ccc(NC(=N)N)cc1)P(=O)(Oc1ccccc1)Oc1ccccc1 (centres undefined)
inhibition [4]: 23%

COC(=O)NC(Cc1ccc(NC(=N)N)cc1)P(=O)(Oc1ccccc1)Oc1ccccc1 (centres undefined)
inhibition [4]: 27%

COC(=O)NC(c1cccc2c([N+](=O)[O-])cccc12)P(=O)(Oc1ccccc1)Oc1ccccc1 (centres undefined)
inhibition [4]: 17%

Nc1ccc(C(NC(=O)OCCOc2ccccc2)P(=O)(Oc2ccccc2)Oc2ccccc2)cc1 (centres undefined)
inhibition [4]: 1%

CSCCC(NC(=O)[C@H](CCCCN)NC(=O)OCc1ccccc1)P(=O)(Oc1ccccc1)Oc1ccccc1 (some centres undefined)
inhibition [4]: 4%

N=C(N)Nc1ccc(C(NS(=O)(=O)c2ccccc2)P(=O)(Oc2ccccc2)Oc2ccccc2)cc1 (centres undefined)
inhibition [4]: 29%

Nc1cccc(C(NC(=O)OCc2ccc3c(c2)OCO3)P(=O)(Oc2ccccc2)Oc2ccccc2)c1 (centres undefined)
inhibition [4]: 20%

O=C(NC(Cc1ccc(O)cc1)P(=O)(O)Oc1ccccc1)OCc1ccccc1 (centres undefined)
inhibition [4]: 11%

O=C(NC(Cc1ccc(C(F)(F)F)cc1)P(=O)(Oc1ccccc1)Oc1ccccc1)OCc1ccccc1 (centres undefined)
EC50 [1]: ≥ 100 µM
EC50 [2]: ≥ 100 µM
EC50 [3]: ≥ 100 µM
inhibition [4]: 100%
activity at 200 µM [5]: 93.9%
IC50 [7]: 14.2 µM

N#C[C@@H](NC(=O)OCc1ccccc1)c1cccc(N)c1
inhibition [4]: 8%

COC(=O)NC(c1cccc(N)c1)P(=O)(Oc1ccccc1)Oc1ccccc1 (centres undefined)
inhibition [4]: 7%

N=C(N)N1CCC(C(NC(=O)C#Cc2ccc3c(c2)OCO3)P(=O)(Oc2ccccc2)Oc2ccccc2)CC1 (centres undefined)
inhibition [4]: 24%
